Assay results taken from ChEMBL document CHEMBL1143077, “Synthesis of 2-[3-(7-Chloro-quinolin-4-ylamino)-alkyl]-1-(substituted phenyl)-2,3,4,9-tetrahydro-1H-beta-carbolines as a new class of antimalarial agents” (2008).
Values after ≈ are worked out from the molar mass of the structure shown.

tested on: Plasmodium falciparum; test: Antimalarial activity against chloroquine-sensitive Plasmodium falciparum NF54 after 36-40 hrs; assay type: functional
Method in brief: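 Rieckmann microassay: NF-54 kept in RPMI-1640 with 25 mM HEPES, 1% D-glucose, 0.23% sodium bicarbonate, 10% heat-inactivated human serum. Ring stage obtained by 5% D-sorbitol synchronization; ~1% parasitemia, 3% haematocrit. Compound 0.25–50 µg/ml, duplicate wells, 37 °C in candle jar. Giemsa smears scored microscopically; MIC taken as lowest concentration blocking full maturation to schizonts.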

`COC(=O)[C@H]1Cc2c([nH]c3ccccc23)[C@H](c2ccc(C(C)C)cc2)N1CCCNc1ccnc2cc(Cl)ccc12` and `COC(=O)[C@@H]1Cc2c([nH]c3ccccc23)[C@H](c2ccc(C(C)C)cc2)N1CCCNc1ccnc2cc(Cl)ccc12` are the same in MIC: 0.22 µM (≈ 0.125 µg/mL) for the first, 0.22 µM (≈ 0.125 µg/mL) for the second.

`COC(=O)[C@H]1Cc2c([nH]c3ccccc23)[C@H](c2ccc(SC)cc2)N1CCCNc1ccnc2cc(Cl)ccc12` and `COC(=O)[C@@H]1Cc2c([nH]c3ccccc23)[C@H](c2ccc(SC)cc2)N1CCCNc1ccnc2cc(Cl)ccc12` are the same in MIC: 17.5 µM (≈ 10 µg/mL) for the first, 17.5 µM (≈ 10 µg/mL) for the second.

`COC(=O)[C@@H]1Cc2c([nH]c3ccccc23)[C@@H](c2ccc(C(C)C)cc2)N1CCNc1ccnc2cc(Cl)ccc12` and `COC(=O)[C@@H]1Cc2c([nH]c3ccccc23)[C@H](c2ccc(C(C)C)cc2)N1CCNc1ccnc2cc(Cl)ccc12` are the same in MIC: 18.1 µM (≈ 10 µg/mL) for the first, 18.1 µM (≈ 10 µg/mL) for the second.

First: COC(=O)[C@@H]1Cc2c([nH]c3ccccc23)[C@@H](c2ccc(C(C)C)cc2)N1CCCNc1ccnc2cc(Cl)ccc12
Second: COC(=O)[C@H]1Cc2c([nH]c3ccccc23)[C@@H](c2ccc(C(C)C)cc2)N1CCCNc1ccnc2cc(Cl)ccc12
The MIC of the first is 4.4-fold lower: 0.05 µM (≈ 0.0284 µg/mL) for the first, 0.22 µM (≈ 0.125 µg/mL) for the second.

First: COC(=O)[C@H]1Cc2c([nH]c3ccccc23)[C@H](c2ccc(Cl)cc2)N1CCCNc1ccnc2cc(Cl)ccc12
Second: COC(=O)[C@@H]1Cc2c([nH]c3ccccc23)[C@H](c2ccc(Cl)cc2)N1CCCNc1ccnc2cc(Cl)ccc12
The MIC of the first is 2-fold lower: 1.79 µM (≈ 1 µg/mL) for the first, 3.58 µM (≈ 2 µg/mL) for the second.

Compared with `COC(=O)[C@@H]1Cc2c([nH]c3ccccc23)[C@@H](c2ccc(C)cc2)N1CCCNc1ccnc2cc(Cl)ccc12`, `COC(=O)[C@H]1Cc2c([nH]c3ccccc23)[C@H](c2ccc(C)cc2)N1CCCNc1ccnc2cc(Cl)ccc12` is 7.7-fold higher in MIC: 0.06 µM (≈ 0.0323 µg/mL) for the first, 0.46 µM (≈ 0.248 µg/mL) for the second.

`COC(=O)[C@@H]1Cc2c([nH]c3ccccc23)[C@H](c2ccc(OC)cc2)N1CCCNc1ccnc2cc(Cl)ccc12` and `COC(=O)[C@H]1Cc2c([nH]c3ccccc23)[C@@H](c2ccc(OC)cc2)N1CCCNc1ccnc2cc(Cl)ccc12` are the same in MIC: 3.61 µM (≈ 2 µg/mL) for the first, 3.61 µM (≈ 2 µg/mL) for the second.

First: CCc1ccc([C@@H]2c3[nH]c4ccccc4c3C[C@H](C(=O)OC)N2CCCNc2ccnc3cc(Cl)ccc23)cc1
Second: COC(=O)[C@H]1Cc2c([nH]c3ccccc23)[C@H](c2ccc(Br)cc2)N1CCCNc1ccnc2cc(Cl)ccc12
The MIC of the first is 150-fold lower: 0.11 µM (≈ 0.0608 µg/mL) for the first, 16.6 µM (≈ 10 µg/mL) for the second.

`COC(=O)[C@H]1Cc2c([nH]c3ccccc23)[C@H](c2ccc(C)cc2)N1CCNc1ccnc2cc(Cl)ccc12` and `COC(=O)[C@H]1Cc2c([nH]c3ccccc23)[C@@H](c2ccc(C(C)C)cc2)N1CCNc1ccnc2cc(Cl)ccc12` are within 1.5-fold of each other in MIC: 19.1 µM (≈ 10 µg/mL) for the first, 18.1 µM (≈ 10 µg/mL) for the second.

`COC(=O)[C@@H]1Cc2c([nH]c3ccccc23)[C@H](c2cc(OC)c(OC)c(OC)c2)N1CCCNc1ccnc2cc(Cl)ccc12` and `COC(=O)[C@H]1Cc2c([nH]c3ccccc23)[C@H](c2cc(OC)c(OC)c(OC)c2)N1CCCNc1ccnc2cc(Cl)ccc12` are the same in MIC: 16.3 µM (≈ 10 µg/mL) for the first, 16.3 µM (≈ 10 µg/mL) for the second.

Compared with `COC(=O)[C@@H]1Cc2c([nH]c3ccccc23)[C@@H](c2ccc(OC)cc2)N1CCCNc1ccnc2cc(Cl)ccc12`, `COC(=O)[C@H]1Cc2c([nH]c3ccccc23)[C@H](c2ccc(OC)cc2)N1CCCNc1ccnc2cc(Cl)ccc12` is 5-fold higher in MIC: 3.61 µM (≈ 2 µg/mL) for the first, 18.1 µM (≈ 10 µg/mL) for the second.

Compared with `COC(=O)[C@H]1Cc2c([nH]c3ccccc23)[C@H](c2ccc(C(C)C)cc2)N1CCNc1ccnc2cc(Cl)ccc12`, `CCN(CC)CCCC(C)Nc1ccnc2cc(Cl)ccc12` (centres undefined) [CHLOROQUINE] is 46-fold lower in MIC: 18.1 µM (≈ 10 µg/mL) for the first, 0.391 µM (≈ 0.125 µg/mL) for the second.
